Test results published in ChEMBL document CHEMBL4715681, “Targeting miRNA by tunable small molecule binders: peptidic aminosugar mediated interference in miR-21 biogenesis reverts epithelial to mesenchymal transition” (Medchemcomm, 2018).
Converted amounts (≈) assume the structure as drawn. “And” between values parts separate entries of the source, which are not always exact repeats. Equal entries are not always repeated. The source made the active and inactive calls. The calls are words filed in the database; no cut-off is given here.

What was measured:
Staphylococcus aureus [1] = assay: Antibacterial activity against Staphylococcus aureus ATCC 25923 assessed as reduction in bacterial growth at 12.5 uM incubated for 15 to 20 hrs by broth microdilution method relative to control; conditions: time 15-20 hrs
Pseudomonas aeruginosa [2] = assay: Antibacterial activity against Pseudomonas aeruginosa ATCC 27853 assessed as reduction in bacterial growth at 12.5 uM incubated for 15 to 20 hrs by broth microdilution method relative to control; conditions: time 15-20 hrs
microRNA 21 [3] = assay: Inhibition of premature miRNA-21 (unknown origin) transfected in human MCF7 cells assessed as reduction of maturation of pre-miRNA21 at 5 uM incubated for 48 hrs by qPCR analysis; assay type: cell-based
Summary of the method: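 MCF7 cells treated 48 h at 5 μM, as for the Western blots. Total RNA extracted with TRIzol and DNase-treated; 400-500 ng polyadenylated and reverse-transcribed with oligo(dT) adaptor. SYBR qPCR run in triplicate for mature miR21, normalized to U6 snRNA, fold change by 2^-ΔΔCt.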

microRNA 21 [4] = assay: Inhibition of premature miRNA-21 (unknown origin) transfected in human MCF7 cells assessed as increase in PDCD4 expression at 5 uM incubated for 48 hrs by Western blot analysis; assay type: cell-based
Summary of the method: (§1)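 MCF7 cells seeded at 4x10⁴/well, treated 24 h later at 5 μM for 48 h. Controls: antisense LNA transfected at 50 nM, kanamycin forms, streptomycin, untreated. Lysates (40 µg protein) run on SDS-PAGE and blotted to PVDF. Probed with PDCD4 or PTEN (1:1000) plus GAPDH (1:2000) antibodies overnight at 4 °C, then HRP secondary and ECL; bands quantified as fold change versus controls.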

Escherichia coli [5] = assay: Antibacterial activity against Escherichia coli ATCC 25922 assessed as reduction in bacterial growth at 12.5 uM incubated for 15 to 20 hrs by broth microdilution method relative to control; conditions: time 15-20 hrs
microRNA 21 [6] = assay: Displacement of F-neo from premature miRNA21 (unknown origin) at 100 nM by fluorescence assay relative to control; assay type: nucleic-acid assay
Summary of the method: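 Competition fluorescence: pre-miR21 (12.5 nM, annealed 75→25 °C at 1 °C/min) complexed with 100 nM F-neo in 10 mM phosphate, 25 mM KCl, 0.05 mM EDTA, pH 6.5. Test agent added at 100 nM. Emission read at ex 485/em 525 nm. Percent binding = (I−Ic)×100/(Ineo−Ic), referenced to 100 nM kanamycin; duplicate controls.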

Staphylococcus aureus [7] = assay: Antibacterial activity against methicillin-resistant Staphylococcus aureus ATCC 1960649 assessed as reduction in bacterial growth at 64 uM incubated for 15 to 20 hrs by broth microdilution method relative to control; assay type: functional; conditions: time 15-20 hrs; for inhibition of growth at 64 µM: read-out: GI
microRNA 21 [8] = assay: Binding affinity to pre-miRNA21 (unknown origin) by […]; assay type: nucleic-acid assay
Summary of the method: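 Bio-layer interferometry (Octet RED96) with immobilized pre-miR21. Analytes run at 8-128 nM in 10 mM HEPES, 50 mM NaCl, 0.05% Tween20. Association 5 min, dissociation 10 min; regeneration in 50 mM NaOH, 1 M NaCl. KD derived from the binding curves.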

[9] = Cytotoxicity against human MCF7 cells assessed as reduction cell viability at 2.5 to 5 uM incubated for 24 hrs by MTT assay; assay type: cell-based; conditions: dose 2.5-5 µM, read-out: INH
Summary of the method: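 MTT assay in MCF7 cells seeded at 8000/well and treated 24 h after seeding at 0, 2.5, 5, 7.5 and 10 μM, in triplicate. After 24 h exposure, MTT (0.5 mg/ml) added for 4 h at 37 °C. Crystals dissolved in DMSO and absorbance read at 570 nm to give percent viable cells.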

MCF7 [10] = assay: Inhibition of epithelial-mesenchymal transition in human MCF7 cells increase in E-cadherin expression at 5 uM incubated for 48 hrs by inverted fluorescence microscopy
MCF7 [11] = assay: Antimigratory activity in human MCF7 cells assessed as […] at 5 uM incubated for 48 hrs by imaging analysis relative to control; assay type: functional
Summary of the method: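 MCF-7 cells seeded densely and grown to confluence, then scratched with a pipette tip and washed with PBS. Treated at 5μM alongside an untreated well. Wound images quantified in ImageJ; three biological replicates, error bars ± S.D.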

microRNA 21 [12] = assay: Inhibition of premature miRNA-21 (unknown origin) transfected in human MCF7 cells assessed as increase in PTEN expression at 5 uM incubated for 48 hrs by Western blot analysis; assay type: cell-based
Summary of the method: as §1

Escherichia coli [13] = assay: Antibacterial activity against Escherichia coli ATCC 25922 assessed as reduction in bacterial growth at 64 uM incubated for 15 to 20 hrs by broth microdilution method relative to control; assay type: functional; conditions: time 15-20 hrs, read-out: GI
Staphylococcus aureus [14] = assay: Antibacterial activity against Staphylococcus aureus ATCC 25923 assessed as reduction in bacterial growth at 64 uM incubated for 15 to 20 hrs by broth microdilution method relative to control; assay type: functional; conditions: time 15-20 hrs, read-out: GI
Pseudomonas aeruginosa [15] = assay: Antibacterial activity against Pseudomonas aeruginosa ATCC 27853 assessed as reduction in bacterial growth at 64 uM incubated for 15 to 20 hrs by broth microdilution method relative to control; assay type: functional; conditions: time 15-20 hrs, read-out: GI
Pseudomonas aeruginosa [16] = assay: Antibacterial activity against Pseudomonas aeruginosa ATCC 27853 assessed as reduction in bacterial growth incubated for 15 to 20 hrs by broth microdilution method; assay type: functional; conditions: time 15-20 hrs
Summary of the method: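 CLSI broth microdilution on exponential-phase bacteria, ~3 x 10⁵ cells/mL in cation-adjusted Mueller-Hinton broth. Serial 2-fold dilutions give final 50 to 0.78 μM from 10x stocks in 10% DMSO. Incubated 15-20 h at 37°C, humidified. Growth read at 595 nm; percent inhibition averaged from triplicates to give MIC.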

Staphylococcus aureus [17] = assay: Antibacterial activity against Staphylococcus aureus ATCC 25923 assessed as reduction in bacterial growth incubated for 15 to 20 hrs by broth microdilution method; assay type: functional; conditions: time 15-20 hrs
Summary of the method: (§2)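 MIC by CLSI broth microdilution on exponential-phase cultures, in triplicate. Compound stocks were made at 10× final in 10% DMSO and added to the bacterial suspension (about 3 x 10⁵ cells/mL in cation-adjusted Mueller-Hinton broth). Final concentrations were 2-fold serial dilutions from 50 μM to 0.78 μM. Plates were incubated humidified at 37°C for 15-20 h, growth was read as absorbance at 595 nm, and % inhibition was averaged from the triplicates.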

Staphylococcus aureus [18] = assay: Antibacterial activity against methicillin-resistant Staphylococcus aureus ATCC 1960649 assessed as reduction in bacterial growth incubated for 15 to 20 hrs by broth microdilution method; assay type: functional; conditions: time 15-20 hrs
Summary of the method: as §2

Escherichia coli [19] = assay: Antibacterial activity against Escherichia coli ATCC 25922 assessed as reduction in bacterial growth incubated for 15 to 20 hrs by broth microdilution method; assay type: functional; conditions: time 15-20 hrs
Summary of the method: as §2

microRNA 21 [20] = assay: Displacement of F-neo from premature miRNA21 (unknown origin) by fluorescence assay; assay type: nucleic-acid assay
MCF7 [21] = assay: Antiproliferative activity against human MCF7 cells assessed as reduction in Ki67 expression at 5 uM incubated for 48 hrs by fluorescence microscopy; assay type: functional, cell-based
Summary of the method: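 MCF7 cells seeded on coverslips (8x10⁴ per well) and grown 24 h at 37 °C, 5% CO₂, then treated 48 h at 5 μM; untreated and kanamycin controls. Fixed in 3% paraformaldehyde, permeabilized with 0.2% Triton X-100, blocked with 0.5% BSA. Stained with anti-Ki67 (1:1000, overnight) and Alexa Fluor 488 secondary (1:2000, 2 h). Nuclear speckles imaged.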

Structure (SMILES)	growth inhibition (GI) (Staphylococcus aureus [1])	growth inhibition (GI) (Pseudomonas aeruginosa [2])	inhibition (microRNA 21 [3])	inhibition (microRNA 21 [4])	growth inhibition (GI) (Escherichia coli [5])	inhibition (microRNA 21 [6])	inhibition of growth at 64 µM (Staphylococcus aureus [7])	inhibition of growth at 64 µM (Escherichia coli [13])	inhibition of growth at 64 µM (Staphylococcus aureus [14])	other results
NC[C@H]1O[C@H](O[C@H]2[C@H](O)[C@@H](O[C@H]3O[C@H](CNC(=O)CCC(=O)N[C@@H](Cc4ccc(O)cc4)C(=O)N[C@@H](CC(=O)O)C(N)=O)[C@@H](O)[C@H](N)[C@H]3O)[C@H](N)C[C@@H]2N)[C@H](O)[C@@H](O)[C@@H]1O	inactive	inactive	Active	Active	inactive	5%				growth inhibition (GI) (Staphylococcus aureus [7]): inactive
CN[C@@H]1[C@H](O[C@H]2[C@H](O[C@H]3[C@H](O)[C@@H](O)[C@H](N=C(N)N)[C@@H](O)[C@@H]3N=C(N)N)O[C@@H](C)[C@]2(O)C=O)O[C@@H](CO)[C@H](O)[C@H]1O						107%				
NC[C@H]1O[C@H](O[C@H]2[C@H](O)[C@@H](O[C@H]3O[C@H](CNC(=O)CCC(=O)N[C@@H](Cc4ccccc4)C(=O)N[C@@H](CS)C(N)=O)[C@@H](O)[C@H](N)[C@H]3O)[C@H](N)C[C@@H]2N)[C@H](O)[C@@H](O)[C@@H]1O	inactive	inactive	Active	Active	inactive	140%	22%			Kd (microRNA 21 [8]): 43.6 nM; cytotoxicity at 24 h, up to 5 µM [9]: 2%; inhibition (MCF7 [10]): Active; Activity (MCF7 [11]): >50%; inhibition (microRNA 21 [12]): Active
N=C(N)NCCC[C@H](NC(=O)[C@H](CCCNC(=N)N)NC(=O)CCC(=O)NC[C@H]1O[C@H](O[C@@H]2[C@@H](O)[C@H](O[C@H]3O[C@H](CN)[C@@H](O)[C@H](O)[C@H]3O)[C@@H](N)C[C@H]2N)[C@H](O)[C@@H](N)[C@@H]1O)C(N)=O			Active	Active		137%	30%	25%	29%	Activity (microRNA 21 [8]; dose 16.0 nM): Active; inhibition of growth at 64 µM (Pseudomonas aeruginosa [15]): 11%
C[C@@H](O)[C@H](NC(=O)[C@H](CCCNC(=N)N)NC(=O)CCC(=O)NC[C@H]1O[C@H](O[C@@H]2[C@@H](O)[C@H](O[C@H]3O[C@H](CN)[C@@H](O)[C@H](O)[C@H]3O)[C@@H](N)C[C@H]2N)[C@H](O)[C@@H](N)[C@@H]1O)C(N)=O	inactive	inactive			inactive	131%				growth inhibition (GI) (Staphylococcus aureus [7]): inactive
NC[C@H]1O[C@H](O[C@H]2[C@H](O)[C@@H](O[C@H]3O[C@H](CO)[C@@H](O)[C@H](N)[C@H]3O)[C@H](N)C[C@@H]2N)[C@H](O)[C@@H](O)[C@@H]1O [KANAMYCIN]						107% and 100%	41%	100%	100%	MIC (Pseudomonas aeruginosa [16]): > 256 µM; MIC (Staphylococcus aureus [17]): 4 µM (≈ 1.94 µg/mL); MIC (Staphylococcus aureus [18]): > 256 µM; MIC (Escherichia coli [19]): 4 µM (≈ 1.94 µg/mL); inhibition of growth at 64 µM (Pseudomonas aeruginosa [15]): 11%; IC50 (microRNA 21 [20]): 1100 nM; inhibition (MCF7 [21]): inactive
N=C(N)NCCC[C@H](NC(=O)CCC(=O)NC[C@H]1O[C@H](O[C@@H]2[C@@H](O)[C@H](O[C@H]3O[C@H](CN)[C@@H](O)[C@H](O)[C@H]3O)[C@@H](N)C[C@H]2N)[C@H](O)[C@@H](N)[C@@H]1O)C(=O)N[C@@H](CS)C(N)=O		inactive					25%	13%	20%	
NC[C@H]1O[C@H](O[C@H]2[C@H](O)[C@@H](O[C@H]3O[C@H](CNC(=O)CCC(=O)N[C@@H](Cc4ccc(O)cc4)C(=O)N[C@@H](CS)C(N)=O)[C@@H](O)[C@H](N)[C@H]3O)[C@H](N)C[C@@H]2N)[C@H](O)[C@@H](O)[C@@H]1O		inactive			inactive	133%	38%		34%	inhibition (MCF7 [21]): Active
